Screens from PubChem BioAssay.
The list is not random: actives were taken first. Their share in the collection is about 2.3%.
TRPC4 PAM – TRPC4 (mouse) allosteric potentiation; 0.42% of 310,000 active; Q9QUQ5; HEK293 TRPC4beta/mu-opioid, DAMGO EC20, Fluo-4 Ca2+ flux; hits give high values; B-score at 10 µM;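 active means B-score of calcium response area above 5 SD of library B-scores, with initial fluorescence ratio within 5 SD of library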
TRPC4 agonist – activators of mouse TRPC4 channel; HEK293 TRPC4beta/mu-opioid, Fluo4 calcium fluorescence; hits give high values; B-score at 10 µM; 0.49% of 310,000 active; AID 2237;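 active means B-score above 5 SD of library B-scores, and initial fluorescence ratio not above library mean plus 5 SD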;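 further: positive B-score marks a calcium rise read as TRPC4 activation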
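System – HEK293 cells stably co-expressing mouse TRPC4beta and mu-opioid receptor · Signal – Fluo4 calcium-sensitive dye fluorescence, kinetic, 1 Hz baseline · Benchmarks – buffer (low) and maximal DAMGO (high) · Read-out – B score of integrated fluorescence ratio per well · Incubation – dye loading 45 min room temperature, 110 s kinetic read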
TRPC4 block – TRPC4 (mouse) channel inhibition. Q9QUQ5. B-score at 10 µM. 0.39% of 300,000 active. HEK293 TRPC4beta/mu-opioid, DAMGO-evoked Fluo4 calcium flux; hits give low values;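 active means B-score over 3 SD under the library average, no early fluorescence shift, positive overall ratio signal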
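material = TRPC4beta/mu-opioid receptor HEK293 cell line | probe or stimulus = sequential submaximal and maximal DAMGO stimulation | compound dosing = one concentration per compound | measured by = Fluo4 Ca2+ flux fluorescence | evaluation = integrated fluorescence ratio relative to baseline, converted to per-well B score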
TRPC6 inh – mouse TRPC6 channel inhibition; B-score at 10 µM; Q61143; AID 2553; HEK293-TRPC6, membrane potential dye, ACh-evoked depolarization; hits give low values; 1.1% of 310,000 active;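 active means B-score under library mean minus 3 SD, initial fluorescence not abnormally high, positive integrated signal ratio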;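 further: B-score derived from integrated fluorescence ratio over the kinetic read; more negative B-score means stronger inhibition of depolarization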
TRPC6 act – activates the mouse TRPC6 cation channel; B-score at 10 µM; 0.13% of 310,000 active; Q61143; AID 2550; HEK293-TRPC6 membrane potential dye fluorescence; hits give high values;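 active means B-score of the integrated fluorescence ratio above library mean plus 3 SD, and starting fluorescence ratio within library mean plus 5 SD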;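 further: higher score means more depolarization so channel activation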
Each line names hits and unclear results; the compound was inactive in the other large screens.

Cc1ccc(-c2cc(C(=O)NCCCN3CCCC3)c3ccccc3n2)cc1C	TRPC4 PAM 15
O=C(CCc1nc2ccccc2c(=O)[nH]1)N1CCN(C/C=C/c2ccccc2)CC1	none
O=C(C1CCN(S(=O)(=O)c2ccccc2F)CC1)N1CCc2ccccc2C1	none
CN1CCc2c(C#N)c(N3CCOCC3)nc(NCC3CCCO3)c2C1 (stereo not given)	none
Cc1cc(=O)oc2cc(N3C(=O)CC(Cc4ccccc4)C3=O)ccc12 (stereo not given)	TRPC4 PAM 13
Cc1cc(N2CCN(c3nc(-c4ccc([N+](=O)[O-])cc4)cs3)CC2)c2ccccc2n1	none
CN(CCc1ccccn1)C(=O)Nc1ccc(F)cc1	TRPC4 agonist 63
COC(=O)c1cc(-c2cccc(OC)c2)c2c(=O)[nH]c(=O)n(C)c2n1	none
COc1ccc(CN2CCN(C(=O)c3ccc(F)cc3)CC2)c(OC)c1	TRPC4 block -6
O=c1oc2ccccc2c(N2CCCCC2)c1CN1CCCC1	none
O=C(Nc1ccc(N2CCOCC2)cc1)c1ccc(Cl)nc1	none
O=C(CSc1nc2[nH]ncc2c(=O)n1-c1ccccc1Br)NCc1ccccc1Cl	TRPC4 block -6
CSCCC(NC(=O)c1ccccc1)C(=O)Nc1ccc(NC(C)=O)cc1 (stereo not given)	TRPC6 inh -5.2
CN(CCOc1ccc(Cl)cc1)CC(O)c1ccccc1 (stereo not given)	TRPC4 agonist 126
CCN1CCN(c2ccc(S(=O)(=O)N3CCOCC3)cc2NC(=O)c2ccccc2SC)CC1	TRPC4 agonist 175
Cc1ccc(C)c2[nH]c(=O)c(C(c3nnnn3C3CCCC3)N3CCOCC3)cc12 (stereo not given)	TRPC4 PAM 23
CC(c1ccccc1C(O)(c1ccccc1)c1ccccc1)N(C)C (stereo not given)	TRPC4 agonist 103
O=C(CC1C(=O)NCCN1Cc1ccc(-c2ccccc2)cc1)NCCc1ccccn1 (stereo not given)	TRPC4 agonist 130
CCCCn1c(=N)n(CC(O)c2ccccc2)c2ccccc21 (stereo not given)	none
Cc1cccc(Nc2nc(NCCCN3CCOCC3)nc(N)c2[N+](=O)[O-])c1	TRPC4 block -6
COc1ccc2[nH]c(C(=O)N3CCN(Cc4ccccc4)CC3)cc2c1OC	none
CCCn1c(=O)c2sccc2n2c(CCCC(=O)NC3CCN(Cc4ccccc4)CC3)nnc12	TRPC4 PAM 16
Cc1cc(OCCCCCn2ccnc2)cc(C)c1Cl	TRPC4 agonist 75
O=C(NNC(=S)NC(=O)c1sc2ccccc2c1Cl)c1ccc(Cl)cc1	TRPC4 PAM 56
O=C(CSc1ccccn1)N1CCN(c2ncc(C(F)(F)F)cc2Cl)CC1	TRPC4 agonist 49
CCOc1ccc2ncc(C(=O)c3ccc(OC)cc3)c(N3CCN(CC)CC3)c2c1	TRPC4 agonist 120
Cc1ccc(C)c2[nH]c(=O)c(C(c3nnnn3Cc3ccco3)N3CCc4ccccc4C3)cc12 (stereo not given)	TRPC4 PAM 11
CCN1CCN(C(c2cc3cccc(C)c3[nH]c2=O)c2nnnn2Cc2ccccc2)CC1 (stereo not given)	TRPC4 agonist 76
CC(C)C1=Nc2cccc3cccc(c23)N1	TRPC4 block -6
COC(=O)[C@@]12CCCN1[C@H](c1ccc(-c3ccccc3)cc1)[C@@H]1C(=O)N(C)C(=O)[C@@H]12	none
CC(C)(C)c1ccc(OCCNCc2ccccc2)cc1	none
CCOC(=O)c1c(-c2cccc([N+](=O)[O-])c2)csc1N	none
CCCCNC(=O)c1cc(C)nn1-c1ccccc1	none
O=[N+]([O-])c1ccc(NC(=S)N2CCc3ccccc3C2)cc1	TRPC4 block -6
CCOc1ccc(CSC(=N)N)cc1Cl	TRPC4 agonist 120
Cc1ccc(C(=O)Nc2ccc(N3CCCC3)cc2)cc1	none
CS(=O)(=O)c1ccccc1-c1nnc(NC(=O)c2ccco2)o1	none
